Measurements as given in ChEMBL document CHEMBL1136739, “Modes of methyleneoxy bridging and their effect on tetrahydronaphthalene lignan cytotoxicity” (2003).
Each block holds one molecule with its values, some of them ahead of it.

How the values were obtained:
[1] = test system: Panel (Carcinoma cell lines); experiment: Mean graph midpoint for growth inhibition of all human cancer cell lines.; assay type: functional
Outline: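 Mean graph midpoint: the average GI50 (molar) over all human cancer cell lines successfully tested in the 60 cell line panel, expressed as log GI50.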

SF-539 = experiment: Cytotoxicity against CNS SF-539 cell line; assay type: functional; settings: Homo sapiens
Outline: (§1)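 Tested in the 60 human cancer cell line panel, after a preliminary one-dose screen in three cell lines. The value is the molar concentration giving 50% growth inhibition (GI50), reported as log GI50 for each cell line.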

SNB-75 = experiment: Cytotoxicity against prostate CNS SNB-75 cell line; assay type: functional; settings: Homo sapiens; outline: as §1
HCT-116 = experiment: Cytotoxicity against colon HCT116 cell line; assay type: functional; settings: Homo sapiens; outline: as §1
SR = experiment: Cytotoxicity against leukemia SR cell line; assay type: functional; settings: Homo sapiens; outline: as §1
HOP-62 = experiment: Cytotoxicity against lung HOP-62 cell line; assay type: functional; settings: Homo sapiens; outline: as §1
NCI-H322M = experiment: Cytotoxicity against lung […] cell line; assay type: functional; settings: Homo sapiens; outline: as §1
UACC-62 = experiment: Cytotoxicity against melanoma UACC-62 cell line; assay type: functional; settings: Homo sapiens; outline: as §1
OVCAR-3 = experiment: Cytotoxicity against ovarian OVCAR-3 cell line; assay type: functional; settings: Homo sapiens; outline: as §1
OVCAR-4 = experiment: Cytotoxicity against […] OVCAR-4 cell line; assay type: functional; settings: Homo sapiens; outline: as §1
SN12C = experiment: Cytotoxicity against renal SN12C cell line; assay type: functional; settings: Homo sapiens; outline: as §1
DU-145 = experiment: Cytotoxicity against prostate DU-145 cell line; assay type: functional; settings: Homo sapiens; outline: as §1
MDA-MB-435 (human) = experiment: Cytotoxicity against breast MDA-MB-435 cell line
[2] = in the assay text read “CNS” for “prostate CNS”

Structure (SMILES): COc1cc2c(cc1OC)[C@@H]1OC[C@H]([C@@H]2c2cc(OC)c(OC)c(OC)c2)[C@@H]1CO
GI50 [1]: > 100 µM

Structure (SMILES): COc1cc2c(cc1OC)[C@H]1c3cc(OC)c(OC)c(OC)c3OC[C@H]1[C@H](CO)C2
GI50 (SF-539): 24.5 µM | GI50 (SNB-75; [2]): 3.63 µM | GI50 (HCT-116): 22.4 µM | GI50 [1]: 20 µM | GI50 (SR): 18.2 µM | GI50 (HOP-62): 60.3 µM | GI50 (NCI-H322M): 8.71 µM | GI50 (UACC-62): 20 µM | GI50 (OVCAR-3): 15.1 µM | GI50 (OVCAR-4): 1.95 µM | GI50 (SN12C): 25.1 µM | GI50 (DU-145): 22.9 µM | GI50 (MDA-MB-435 (human)): 18.2 µM

Structure (SMILES): COc1cc2c(c(OC)c1OC)OC[C@H]1[C@H](COC(C)=O)Cc3cc4c(cc3[C@@H]21)OCO4
GI50 (SF-539): 57.5 µM | GI50 (HCT-116): 61.7 µM | GI50 [1]: 40.7 µM | GI50 (SR): 21.9 µM | GI50 (HOP-62): 67.6 µM | GI50 (UACC-62): 31.6 µM | GI50 (OVCAR-3): 56.2 µM | GI50 (OVCAR-4): 47.9 µM | GI50 (SN12C): 40.7 µM | GI50 (DU-145): 70.8 µM | GI50 (MDA-MB-435 (human)): 39.8 µM

Structure (SMILES): COc1ccc(C23OCC24C2COC(c5cc(OC)c(OC)cc53)C24)cc1OC (stereo unspecified)
GI50 (SF-539): > 100 µM | GI50 (HCT-116): > 100 µM | GI50 [1]: > 100 µM | GI50 (HOP-62): > 100 µM | GI50 (UACC-62): > 100 µM | GI50 (OVCAR-3): > 100 µM | GI50 (DU-145): > 100 µM | GI50 (MDA-MB-435 (human)): > 100 µM

Structure (SMILES): COc1cc2c(cc1OC)C1(c3cc(OC)c(OC)c(OC)c3)OCC13C1COC2C13 (stereo unspecified)
GI50 (SF-539): 31.6 µM | GI50 (HCT-116): 28.2 µM | GI50 [1]: 41.7 µM | GI50 (HOP-62): 70.8 µM | GI50 (UACC-62): 69.2 µM | GI50 (OVCAR-3): 30.2 µM | GI50 (SN12C): 34.7 µM | GI50 (DU-145): 29.5 µM | GI50 (MDA-MB-435 (human)): 19.5 µM

Structure (SMILES): COc1cc2c(cc1OC)[C@]1(c3cc(OC)c(OC)c(OC)c3)OC[C@H](C2)[C@@H]1CO
GI50 (SF-539): 17.8 µM | GI50 (HCT-116): 30.2 µM | GI50 [1]: 47.9 µM | GI50 (SR): 44.7 µM | GI50 (HOP-62): 47.9 µM | GI50 (NCI-H322M): 43.7 µM | GI50 (UACC-62): 63.1 µM | GI50 (OVCAR-3): 24 µM | GI50 (OVCAR-4): 77.6 µM | GI50 (SN12C): 58.9 µM | GI50 (DU-145): 30.2 µM | GI50 (MDA-MB-435 (human)): 6.76 µM

Structure (SMILES): COc1cc([C@@H]2c3cc4c(cc3[C@H]3OC[C@@H]2[C@@H]3CO)OCO4)cc(OC)c1OC
GI50 (SF-539): 17.8 µM | GI50 (HCT-116): 30.2 µM | GI50 [1]: 32.4 µM | GI50 (HOP-62): 47.9 µM | GI50 (UACC-62): 18.2 µM | GI50 (OVCAR-3): 24 µM | GI50 (SN12C): 58.9 µM | GI50 (DU-145): 30.2 µM | GI50 (MDA-MB-435 (human)): 6.76 µM

Structure (SMILES): COc1cc2c(c(OC)c1OC)OC[C@H]1[C@H](CO)Cc3cc4c(cc3[C@@H]21)OCO4
GI50 (SF-539): 20.9 µM | GI50 (SNB-75; [2]): 42.7 µM | GI50 (HCT-116): 30.2 µM | GI50 [1]: 30.9 µM | GI50 (SR): 5.13 µM | GI50 (HOP-62): 52.5 µM | GI50 (NCI-H322M): 47.9 µM | GI50 (UACC-62): 25.7 µM | GI50 (OVCAR-3): 25.1 µM | GI50 (OVCAR-4): 39.8 µM | GI50 (SN12C): 44.7 µM | GI50 (DU-145): 37.2 µM | GI50 (MDA-MB-435 (human)): 19.1 µM

Structure (SMILES): COc1cc([C@]23OC[C@H](Cc4cc5c(cc42)OCO5)[C@H]3CO)cc(OC)c1OC
GI50 (SF-539): 3.89 µM | GI50 (HCT-116): 0.0437 µM | GI50 [1]: 10.5 µM | GI50 (HOP-62): 0.219 µM | GI50 (UACC-62): 0.0776 µM | GI50 (OVCAR-3): 0.182 µM | GI50 (SN12C): 4.79 µM | GI50 (DU-145): 4.47 µM | GI50 (MDA-MB-435 (human)): 7.41 µM

Structure (SMILES): COc1cc2c(c(OC)c1OC)OC[C@@H]1[C@H]2c2cc3c(cc2C[C@H]1C)OCO3
GI50 (SF-539): 20.9 µM | GI50 (SNB-75; [2]): 12.3 µM | GI50 (HCT-116): 31.6 µM | GI50 [1]: 38 µM | GI50 (SR): 19.1 µM | GI50 (HOP-62): > 75.9 µM | GI50 (NCI-H322M): > 75.9 µM | GI50 (UACC-62): 30.2 µM | GI50 (OVCAR-3): 33.1 µM | GI50 (OVCAR-4): 37.2 µM | GI50 (SN12C): > 75.9 µM | GI50 (DU-145): > 75.9 µM | GI50 (MDA-MB-435 (human)): 11.5 µM

Structure (SMILES): COc1cc([C@@H]2c3cc4c(cc3[C@@H]3OC[C@H]2[C@@H]3CO)OCO4)cc(OC)c1OC
GI50 (SF-539): 15.5 µM | GI50 (HCT-116): 29.5 µM | GI50 [1]: 23.4 µM | GI50 (HOP-62): 19.1 µM | GI50 (UACC-62): 26.9 µM | GI50 (OVCAR-3): 14.5 µM | GI50 (SN12C): 31.6 µM | GI50 (DU-145): 39.8 µM | GI50 (MDA-MB-435 (human)): 3.89 µM

Structure (SMILES): COc1cc([C@]23OC[C@H](Cc4cc5c(cc42)OCO5)[C@H]3COC(C)=O)cc(OC)c1OC
GI50 (SF-539): 19.1 µM | GI50 (HCT-116): 13.8 µM | GI50 [1]: 12.3 µM | GI50 (HOP-62): 25.1 µM | GI50 (UACC-62): 10 µM | GI50 (SN12C): 25.7 µM | GI50 (MDA-MB-435 (human)): 1.86 µM

The next molecules have a lower GI50 [1] than those just listed; values first:

GI50 [1]: 4.07 µM
Structure (SMILES): COc1cc([C@]23OC[C@H](Cc4cc5c(cc42)OCO5)[C@@H]3CO)cc(OC)c1OC
GI50 (SF-539): 2.51 µM | GI50 (SNB-75; [2]): 2.69 µM | GI50 (HCT-116): 2.88 µM | GI50 (SR): 0.589 µM | GI50 (HOP-62): 4.37 µM | GI50 (NCI-H322M): 6.17 µM | GI50 (UACC-62): 4.27 µM | GI50 (OVCAR-3): 1.45 µM | GI50 (OVCAR-4): 23.4 µM | GI50 (DU-145): 2.63 µM | GI50 (MDA-MB-435 (human)): 0.295 µM

GI50 [1]: 0.851 µM
Structure (SMILES): COc1cc([C@]23OC[C@H](Cc4cc5c(cc42)OCO5)[C@@H]3C)cc(OC)c1OC
GI50 (SNB-75): 0.38 µM | GI50 (HCT-116): 0.437 µM | GI50 (SR): 0.148 µM | GI50 (HOP-62): 0.794 µM | GI50 (NCI-H322M): 2.14 µM | GI50 (UACC-62): 0.407 µM | GI50 (OVCAR-3): 0.186 µM | GI50 (OVCAR-4): 0.38 µM | GI50 (SN12C): 5.37 µM | GI50 (DU-145): 0.479 µM

GI50 [1]: 0.0182 µM
Structure (SMILES): COc1cc(C23OCC24C2COC(c5cc6c(cc53)OCO6)C24)cc(OC)c1OC (stereo unspecified)
GI50 (SF-539): < 0.01 µM | GI50 (HCT-116): < 0.01 µM | GI50 (HOP-62): < 0.01 µM | GI50 (UACC-62): < 0.01 µM | GI50 (OVCAR-3): < 0.01 µM | GI50 (DU-145): < 0.01 µM | GI50 (MDA-MB-435 (human)): < 0.01 µM

GI50 [1]: 3.8 µM
Structure (SMILES): COc1ccc([C@]23OC[C@H](Cc4cc(OC)c(OC)cc42)[C@@H]3C)cc1OC
GI50 (SF-539): 1.95 µM | GI50 (HCT-116): 2.75 µM | GI50 (HOP-62): 2.4 µM | GI50 (UACC-62): 6.92 µM | GI50 (OVCAR-3): 2.4 µM | GI50 (SN12C): 12 µM | GI50 (DU-145): 3.89 µM

GI50 [1]: 3.89 µM
Structure (SMILES): COc1cc([C@]23OC[C@H](Cc4cc5c(cc42)OCO5)[C@@H]3COC(C)=O)cc(OC)c1OC
GI50 (SF-539): 1.74 µM | GI50 (SNB-75; [2]): 2 µM | GI50 (HCT-116): 2.34 µM | GI50 (SR): 0.759 µM | GI50 (HOP-62): 4.27 µM | GI50 (NCI-H322M): 4.37 µM | GI50 (UACC-62): 2.95 µM | GI50 (OVCAR-3): 2.14 µM | GI50 (OVCAR-4): 4.27 µM | GI50 (SN12C): 5.01 µM | GI50 (DU-145): 4.57 µM | GI50 (MDA-MB-435 (human)): 0.468 µM
